Reference: article PMC9527016 (Toxicology letters, 2020)
Blank lines part the entries; values can stand above or below the compound they belong to.

How the values were obtained:
[1] = test system: cysteine peptide Ac-RFAACAA-COOH; test: Cysteine peptide depletion, RapidFire-MS/MS DPRA; format: biochemical; settings: for Detection as sensitizer in the cysteine peptide depletion assay: threshold defined by OECD test guideline 442C
[2] = test system: cysteine peptide Ac-RFAACAA-COOH; test: Confirmation of chemical-cysteine peptide adduct by HPLC-TOF-MS; format: biochemical; settings: HPLC-TOF-MS after 24 h incubation; Figure 6
How it was run: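 Cysteine peptide (Ac-RFAACAA-COOH) is mixed with alanine peptide and incubated with test compound for 24 h. The mixture is run by C18 LC (60 °C, 0.4 mL/min, 22 min water/acetonitrile 0.1% formic acid gradient) with positive-mode ESI-TOF MS over m/z 150–1700. Total ion chromatograms are recorded, and mass spectra of selected peaks are inspected for adduct or peptide dimer masses.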

[3] = test system: lysine peptide Ac-RFAAKAA-COOH; test: Lysine peptide depletion, HPLC-TOF-MS; format: biochemical
How it was run: (§1)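 Peptide mixtures are separated on a C18 column (2.1×150 mm, 1.7 μm) at 60 °C and 0.4 mL/min. Mobile phases are water and acetonitrile with 0.1% formic acid, run over a 22 min gradient. Detection is by positive-mode ESI-TOF MS over m/z 150–1700. Seven concentrations of test compound are tested. Integrated lysine or alanine peptide area is normalised to the DMSO control.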

[4] = test system: alanine peptide Ac-RFAAAAA-COOH; test: Alanine peptide signal, HPLC-TOF-MS; format: biochemical
How it was run: as §1

[5] = test system: alanine peptide Ac-RFAAAAA-COOH; test: Alanine peptide; format: biochemical
How it was run: (§2)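 Lysine peptide (Ac-RFAAKAA-COOH) and alanine internal-standard peptide are mixed, each at 0.5 mM final, in acetate ammonia buffer pH 10.2. Test compound in DMSO […] is added in a 384-well plate and incubated 24 h at room temperature. The range is 12 μM–50 mM or 25 μM–100 mM. Samples are diluted to 0.05 μM, then analysed by C4 SPE with triple-quadrupole MRM. Peptide area is normalised to DMSO wells.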

[6] = test system: lysine peptide Ac-RFAAKAA-COOH; test: Lysine peptide depletion, RapidFire-MS/MS DPRA; format: biochemical
How it was run: as §2

lysine peptide = settings: cited from earlier work
[7] = Precipitation in lysine peptide buffer; format: physicochemical; settings: 100 mM added into the lysine peptide buffer

SMILES: C=C(C)C(=O)OCC(C)O (stereo not shown) [2-Propenoic acid, 2-methyl-, monoester with 1,2-propanedio]
Detection as sensitizer in the cysteine peptide depletion assay [1]: not detected

SMILES: O=C/C=C/c1ccccc1 [Cinnamic aldehyde]
Adduct formation with cysteine peptide [2]: formed adduct peak with cysteine peptide
Lysine peptide signal, HPLC-TOF-MS ([3]; at 100 mM, Figure 5B): slight decrease
Alanine peptide signal, HPLC-TOF-MS ([4]; 7-point concentration range, Figure 5A): no changes were observed
Decrease in alanine peptide signal (depletion), RapidFire-MS/MS ([5]; high concentrations (above 1 mM), area normalized to DMSO, Figure 5A): > 60%

SMILES: CCCCCCCCCCCCOC(=O)c1cc(O)c(O)c(O)c1 [Dodecyl gallate]
Detection as sensitizer in the cysteine peptide depletion assay [1]: not detected

SMILES: C=CC(=O)OCC [Ethyl acrylate]
Depletion of the lysine peptide at the highest tested concentrations [6]: more than 50%
Detection as sensitizer in the cysteine peptide depletion assay [1]: not detected

SMILES: C=C(C)C(=O)OCCOC(=O)C(=C)C [Ethylene glycol dimethacrylate]
Adduct formation with cysteine peptide [2]: formed adduct peak with cysteine peptide

SMILES: O=CCCCC=O [Glutaraldehyde]
Lysine peptide signal vs concentration, HPLC-TOF-MS ([3]; Figure 5E): decreased in a concentration-dependent manner
Alanine peptide signal vs concentration, HPLC-TOF-MS ([4]; Figure 5D): decreased in a concentration-dependent manner
Alanine peptide signal vs concentration, RapidFire-MS/MS ([5]; Figure 5D): decreased in a concentration-dependent manner
Depletion of the lysine peptide at the highest tested concentrations [6]: more than 50%
Lysine peptide signal vs concentration, RapidFire-MS/MS ([6]; lysine peptide area only, Figure 5E): decreased in a concentration-dependent manner

SMILES: Oc1ccc(O)cc1 [Hydroquinone]
Depletion of the lysine peptide at the highest tested concentrations [6]: more than 50%
Depletion of the lysine peptide (lysine peptide; at 0.5 mM, ref Gerberick et al., 2004): 83.3%

SMILES: C=CC(=O)OCCO [Hydroxyethyl acrylate]
Depletion of the lysine peptide at the highest tested concentrations [6]: more than 50%

SMILES: O=C(NCNC(=O)NC1C(=O)NC(=O)N1CO)NC1C(=O)NC(=O)N1CO (stereo not shown) [Imidazolidinyl urea]
Detection as sensitizer in the cysteine peptide depletion assay [1]: not detected

Precipitation on addition to lysine peptide buffer [7]: immediate precipitation
SMILES: CCCCCCCCCCCCCCCC(=O)Cl [Palmitoyl chloride]
Lysine peptide depletion (literature) (lysine peptide; ref No, O.T., 2015): almost completely depleted lysine peptide
Detection as sensitizer in the cysteine peptide depletion assay [1]: not detected

SMILES: O=CCc1ccccc1 [Phenylacetaldehyde]
Detection as sensitizer in the cysteine peptide depletion assay [1]: not detected

SMILES: CCCOC(=O)c1cc(O)c(O)c(O)c1 [Propyl gallate]
Depletion of the lysine peptide at the highest tested concentrations [6]: more than 50%

SMILES: CCCCCC [n-Hexane]
Efficacy (% peptide depletion), cysteine peptide ([1]; pH 7.5): Inactive
IC50 (M), depletion of cysteine peptide ([1]; pH 7.5): Inactive
